pIC50: −log10 of the molar value. The source made the active and inactive calls. The calls are words filed in the database; no cut-off is given here.
How the values were obtained:
HeLa [1] = test: Induction of mitochondrial membrane depolarization in human HeLa cells after 24 to 48 hrs by JC-1 staining-based fluorescence assay; format: functional, cell-based
Procedure, shortened: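 HeLa cells treated 24 or 48 h, then stained with JC-1. Cells with depolarised mitochondria quantified by flow cytometry. Mean of three independent experiments.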

HeLa [2] = test: Induction of DNA damage in human HeLa cells assessed as upregulation of gamma-H2A.X protein expression at 10 nM after 48 hrs by Western blot analysis; format: functional, cell-based
Procedure, shortened: (§1)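 HeLa cultures treated 24 or 48 h, washed in cold PBS, lysed 30 min at 0 °C, clarified at 15000g. 20 μg protein run on 7.5−15% gradient SDS-PAGE and blotted to PVDF. Primary antibodies 2 h at room temperature, peroxidase secondary 60 min, ECL detection. Membranes stripped and reprobed for β-actin as loading control.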

[3] = Cytotoxicity against human CEM/0 cells assessed as growth inhibition after 48 hrs by coulter counting analysis; format: functional, cell-based; conditions: CCRF-CEM
HeLa [4] = test: Induction of mitochondrial ROS generation in human HeLa cells after 24 to 48 hrs by H2-DCFDA staining-based flow cytometric analysis; format: functional, cell-based
Procedure, shortened: (§2)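 HeLa cells incubated 24 or 48 h with compound, stained with H₂-DCFDA, and intracellular ROS measured by flow cytometry. Mean of three independent experiments.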

MNNG-HOS [5] = test: Cytotoxicity against human MNNG-HOS cells; format: functional, cell-based; conditions: HOS-TE85
HeLa [6] = test: Cytotoxicity against human HeLa cells assessed as growth inhibition after 48 hrs by coulter counting analysis; format: functional, cell-based
PBL = test: Cytotoxicity against PHA-stimulated human PBL assessed as growth inhibition after 72 hrs by MTT assay; format: cell-based
Procedure, shortened: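 Human PBL from healthy donors were isolated on a density gradient, washed, and held overnight in RPMI-1640 with 10% FBS. For proliferating cultures, nonadherent cells were resuspended at 5 × 10⁵ cells/mL with 2.5 μg/mL PHA; resting PBL received no PHA. Cells were exposed to varying compound concentrations, and viability was read by MTT after 72 h. IC50 is the concentration reducing growth by 50%, as the mean of three independent experiments.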

MNNG-HOS [7] = test: Antitumor activity against human MNNG-HOS cells xenografted in Balb/c-nu mouse assessed as tumor growth inhibition at 50 mg/kg, ip measured on day 18 relative to vehicle-treated control; format: functional; conditions: HOS-TE85, ip, 432 h, route intraperitoneal, read-out: TGI
Procedure, shortened: (§3)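 MNNG/HOS osteosarcoma cells grown to exponential phase, suspended in FBS-free MEM (10⁷ cells/mL), 0.1 mL injected into back hypodermis of nude mice. At ~100 mm³, 12 mice randomised to three groups (vehicle, CA-4P in isotonic saline, test in 5% DMSO/olive oil). 50 mg/kg ip at 0.01 mL/g on days 0, 3, 6, 9. Tumour volume and body weight tracked; tumours excised and weighed day 18; […].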

[8] = Selectivity ratio of IC50 for HUVEC to IC50 for mouse L1210 cells; format: ADME, cell-based; conditions: HUVEC and L1210 cells, read-out: Ratio IC50
[9] = target: T1, M-phase inducer phosphatase 3 (Homo sapiens) (UniProt P30307); test: Increase of cdc25c phosphorylation at Ser216 in human HeLa cells at 10 to 100 nM after 24 hrs by Western blot analysis; format: cell-based; procedure, shortened: as §1
T1 sequence (whole entry): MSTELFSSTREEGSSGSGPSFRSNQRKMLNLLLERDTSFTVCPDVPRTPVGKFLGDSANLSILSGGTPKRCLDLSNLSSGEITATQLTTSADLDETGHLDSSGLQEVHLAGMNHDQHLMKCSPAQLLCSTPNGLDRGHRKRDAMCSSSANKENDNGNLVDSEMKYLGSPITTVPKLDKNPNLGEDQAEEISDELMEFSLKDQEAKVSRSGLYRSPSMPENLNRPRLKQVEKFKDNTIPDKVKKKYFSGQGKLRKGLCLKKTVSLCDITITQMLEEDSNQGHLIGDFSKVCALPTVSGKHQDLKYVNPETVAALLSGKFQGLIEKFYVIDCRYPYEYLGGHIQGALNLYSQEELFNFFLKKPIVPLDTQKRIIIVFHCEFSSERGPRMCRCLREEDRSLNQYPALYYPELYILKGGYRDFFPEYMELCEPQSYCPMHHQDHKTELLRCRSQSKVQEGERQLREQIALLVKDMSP

[10] = target: T1, M-phase inducer phosphatase 3 (Homo sapiens); test: Increase of cdc25c phosphorylation at Ser216 in human HeLa cells at 10 to 100 nM after 48 hrs by Western blot analysis; format: cell-based; procedure, shortened: as §1
HeLa [11] = test: Induction of apoptosis in human HeLa cells at 15 nM after 24 to 48 hrs by annexin-V-FITC/propidium iodide staining-based flow cytometric analysis; format: functional, cell-based
Procedure, shortened: (§4)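 HeLa cells treated 24 or 48 h, stained with annexin-V-FITC and PI, analysed by flow cytometry. Excitation 488 nm; emission 525 nm for FITC, 585 nm for PI. Gating separates live, early apoptotic, late apoptotic and necrotic cells. Mean of three independent experiments.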

HeLa [12] = test: Cell cycle arrest in human HeLa cells assessed as accumulation at G2/M phase at 10 nM after 24 hrs by propidium iodide staining-based flow cytometric analysis; format: functional
Procedure, shortened: (§5)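 HeLa cells (5 × 10⁵) treated for 24 h. Harvested, fixed in 70% ethanol chilled to 0 °C, then suspended in RNase with 0.1% Triton X-100. DNA stained with PI, analysed by flow cytometry as DNA-content histograms. Mean of three independent experiments.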

HeLa [13] = test: Induction of apoptosis in human HeLa cells after 24 to 48 hrs by annexin-V-FITC/propidium iodide staining-based flow cytometric analysis; format: functional, cell-based; procedure, shortened: as §4
Mus musculus = test: Toxicity in Balb/c-nu mouse xenografted with human MNNG-HOS cells assessed as change in body weight at 50 mg/kg, ip administered once every 3 days for 9 days measured after day 18; format: organism-based; set-up: dose 50 mg/kg, route intraperitoneal; conditions: in vivo; procedure, shortened: as §3
Jurkat = test: Cell cycle arrest in human Jurkat cells assessed as accumulation at G2/M phase at 15 to 30 nM after 24 hrs by propidium iodide staining-based flow cytometric analysis relative to control; format: functional
Procedure, shortened: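 Jurkat cells treated for 24 h, fixed, PI-labelled and analysed by flow cytometry for cell-cycle phase distribution. Mean of three independent experiments.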

[14] = target: Cyclin-dependent kinase 1 (Homo sapiens) (UniProt P06493); test: Decrease of cdc2 protein phosphorylation at Tyr15 in human HeLa cells at 10 to 100 nM after 24 to 48 hrs by Western blot analysis; format: cell-based; procedure, shortened: as §1
Sequence of Cyclin-dependent kinase 1 (Homo sapiens) (P06493 whole entry, looked up): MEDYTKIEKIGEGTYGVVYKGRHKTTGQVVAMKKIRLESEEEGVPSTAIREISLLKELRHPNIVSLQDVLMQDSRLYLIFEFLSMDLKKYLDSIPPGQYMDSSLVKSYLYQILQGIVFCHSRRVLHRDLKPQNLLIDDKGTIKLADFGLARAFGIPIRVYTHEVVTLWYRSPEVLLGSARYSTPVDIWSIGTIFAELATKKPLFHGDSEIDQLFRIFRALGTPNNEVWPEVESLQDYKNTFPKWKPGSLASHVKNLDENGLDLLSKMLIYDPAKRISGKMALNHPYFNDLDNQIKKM

MNNG-HOS [15] = test: Antitumor activity against human MNNG-HOS cells xenografted in Balb/c-nu mouse assessed as reduction in tumor weight at 50 mg/kg, ip administered once every 3 days for 9 days measured after day 18; format: functional, organism-based; set-up: dose 50 mg/kg; conditions: HOS-TE85; procedure, shortened: as §3
HeLa [16] = test: Induction of apoptosis in human HeLa cells assessed as caspase-3 cleavage at 10 to 100 nM after 24 to 48 hrs by Western blot analysis; format: functional, cell-based; procedure, shortened: as §1
HeLa [17] = test: Cell cycle arrest in human HeLa cells assessed as reduction in S phase up to 60 nM after 24 hrs by propidium iodide staining-based flow cytometric analysis; format: functional; procedure, shortened: as §5
HeLa [18] = test: Effect on cyclin B protein expression in human HeLa cells at 10 to 100 nM after 24 to 48 hrs by Western blot analysis; format: functional, cell-based; procedure, shortened: as §1
HeLa [19] = test: Induction of mitochondrial ROS generation in human HeLa cells at 15 to 250 nM by H2-DCFDA staining-based flow cytometric analysis; format: functional, cell-based; conditions: TDE = time-dependent effect; procedure, shortened: as §2

Structure (SMILES): COc1cc(C(=O)c2cc3cc(N)cc(OC)c3s2)cc(OC)c1OC
- Activity (HeLa [1]): Dose-dependent effect
- Activity (HeLa [2]): Active
- pIC50 [3]: 8.39
- Activity (HeLa [4]): Dose-dependent effect
- pIC50 (MNNG-HOS [5]): 9.00
- pIC50 (HeLa [6]): 8.10
- pIC50 (PBL): 4.69
- inhibition in vivo at 50 mg/kg (MNNG-HOS [7]): 62%
- selectivity ratio [8]: 460
- Activity [9]: Active
- Activity [10]: inactive
- Activity (HeLa [11]): Active
- Activity (HeLa [12]): Active
- Activity (HeLa [13]): Dose-dependent effect
- Activity (Mus musculus): Non-toxic
- Activity (Jurkat): 40%
- Activity [14]: Active
- Activity (MNNG-HOS [15]): Active
- Activity (HeLa [16]): Active
- Activity (HeLa [17]): Active
- Activity (HeLa [18]): inactive
- Activity (HeLa [19]): tde

Reference: ChEMBL document CHEMBL3098049, “Concise synthesis and biological evaluation of 2-Aroyl-5-amino benzo[b]thiophene derivatives as a novel class of potent antimitotic agents” (J Med Chem, 2013)
